Measurements collected from several papers.
Target: Glycogen synthase kinase-3 alpha (GSK3A, Homo sapiens, UniProt P49840)

Compound	assay	setting	measurement	result
COc1ccc2oc(-c3ccc4nc(N)oc4c3)c/c(=N\c3ccccc3NC(=O)CCN)c2c1	binding	1 µM	remaining binding	94%
Cc1cc(O)c(-c2ccc([C@@H](C)CN(C)C)cc2)c2c1[nH]c(=O)c1sccc12	enzyme activity, inhibitor	0.1 µM	inhibition	-5.76%
C=CC(=O)N1CCC([C@@H]2CCNc3c(C(N)=O)c(-c4ccc(Oc5ccccc5)cc4)nn32)CC1	enzyme activity, inhibitor	1 µM	inhibition	2%
C[C@H]1CC[C@H](n2c3cnccc3c3cnc(Nc4ccc5c(n4)CCN(C(=O)CO)C5)nc32)CC1	cell-free assay	1 µM	remaining signal	35%
CC(=O)ON=C1C=CC(=C(C#N)c2ccccc2)C=C1	enzyme activity, inhibitor, ADP detection	20 µM	activity vs control	94%
CCCCC(=O)Nc1ccc(-c2ccc3ncn(CCC)c(=O)c3c2)cn1	binding, competition with immobilised ligand	0.5 µM	remaining binding	94%
Cc1ccc(NC(=O)c2ccnc(C(F)(F)F)c2)cc1-c1cc(OCCO)nc(N2CCOCC2)c1	binding	1 µM	remaining binding	100%
CO[C@@H]1[C@H](N(C)C(=O)c2ccccc2)C[C@H]2O[C@]1(C)n1c3ccccc3c3c4c(c5c6ccccc6n2c5c31)C(=O)NC4	enzyme activity, inhibitor	1 µM	inhibition	14%
C1=C/COCc2cc(ccc2OCCN2CCCC2)Nc2nccc(n2)-c2cccc(c2)COC/1	binding	0.1 µM	remaining binding	100%
